# Measured values collected from several papers.
# Read-out: cell growth or viability
Structure (SMILES),cell line,assay,conditions,IC50 [nM]
NCCCOc1cc(NC(=O)c2cc(OCc3c[nH]nn3)cc(C(=O)Nc3cc(OCCCN)c4ccccc4n3)n2)nc2ccccc12,HT-1080,ATP luminescence,72 h,35200
CCCON(Cc1ccc(C(=O)NO)cc1)C(=O)Nc1ccc(N(C)C)cc1,SUP-B15,ATP luminescence,72 h,6620
CCN1CCN(c2ccc(Nc3cc(N(C)C(=O)Nc4c(Cl)c(OC)cc(OC)c4Cl)ncn3)cc2)CC1,SNU-16,ATP luminescence,96 h,9.31
NCCOc1cc(C(=O)Nc2cc(OCCN)c3ccccc3n2)nc(C(=O)Nc2cc(OCCN)c3ccccc3n2)c1,HT-1080,ATP luminescence,72 h,600
CCCCCC/N=C1\c2cc(C(N)=O)nc3c(N)c(Cl)c(N)c(c23)N1C,HCC4017,,,2870
CC[C@H]1CN2CCc3cc(OC)c(OC)cc3[C@@H]2C[C@@H]1C[C@H]1NCCc2cc(OC)c(OC)cc21,CHO,MTT,,250
COc1c(C)c(OC)c2c(c1C)OC(c1ccccc1)CC2=O (centres unmarked),SH-SY5Y,SRB,72 h,> 50000
COc1cccc2c1C(=O)c1c(O)c3c(c(O)c1C2=O)C[C@@](O)(C(=O)CO)C[C@@H]3O[C@H]1C[C@H](N)[C@H](O)[C@H](C)O1,A 172,WST-1,72 h,40
CCCCCCCCCCCC(=O)Oc1c(C)c(O)c(C(=O)/C=C/c2ccccc2)c(OC)c1C,SH-SY5Y,SRB,72 h,> 50000
O=C1Nc2ccccc2C1=Cc1cc2cc(Cl)ccc2nc1Cl,CHO,MTT,72 h,38500
CCCON(Cc1ccc(C(=O)NO)cc1)C(=O)Nc1ccccc1,SUP-B15,ATP luminescence,72 h,6780
CN(C)CCOc1cc(NC(=O)c2cc(Cl)cc(C(=O)Nc3cc(OCCN(C)C)c4ccccc4n3)n2)nc2ccccc12,HT-1080,ATP luminescence,72 h,2200
Cn1ccnc1CNCCNc1ccnc2cc(Cl)ccc12,CHO,MTT,,240000
O=C(Nc1cc(OCCN2CCCC2)c2ccccc2n1)c1cc(Cl)cc(C(=O)Nc2cc(OCCN3CCCC3)c3ccccc3n2)n1,HT-1080,ATP luminescence,72 h,3400
O=C(Nc1cccc(CO)c1)c1c[nH]c2ccc(Cl)cc12,T24,MTT,,16000
CCN(CC)CCCC(C)Nc1cnc(C(=O)Nc2cc(F)cc3cccnc23)cn1 (centres unmarked),Pan02,MTT,,4300
O=C1Nc2ccccc2C1=Cc1cc2ccc(Cl)cc2nc1Cl,CHO,MTT,72 h,39200
Clc1ccc2c(NCCN(Cc3ccccn3)Cc3ccccn3)ccnc2c1,CHO,MTT,,> 240000
O=C(Nc1ccccc1CO)c1c[nH]c2ccc(Cl)cc12,T24,MTT,,18000
NCCCOc1cc(NC(=O)c2cc(Cl)cc(C(=O)Nc3cc(OCCCN)c4ccccc4n3)n2)nc2ccccc12,HT-1080,ATP luminescence,72 h,600
C=C(C)C(=O)Nc1ccc(-c2c(-c3ccc(Oc4nccc(C)n4)c(F)c3)c3c(N)ncnc3n2C)cc1,NCI-H716,ATP luminescence,96 h,2.09
CC(C)C[C@H](NC(=O)[C@H](Cc1ccccc1)NC(=O)c1cnccn1)B(O)O,SK-N-MC,ATP luminescence,,7.8
NCCCOc1cc(NC(=O)c2cccc(C(=O)Nc3cc(OCCCN)c4ccccc4n3)n2)nc2ccccc12,HT-1080,ATP luminescence,72 h,1100
COc1cc(Nc2nccc(-c3cnn4nc(OC)ccc34)n2)cc(C(F)(F)F)c1,SK-N-MC,ATP luminescence,,130
CCN1C(=O)N(c2c(F)c(OC)cc(OC)c2F)Cc2cnc3[nH]c(CN4CCOCC4)cc3c21,NCI-H716,ATP luminescence,96 h,1.71
COc1ccc(OC)c(NC(=S)NN=Cc2ccccn2)c1,BHK,SRB,48 h,111000
CC(=O)O[C@@]12CO[C@@H]1C[C@H](O)[C@@]1(C)C(=O)[C@H](O)C3=C(C)[C@@H](OC(=O)[C@H](O)[C@@H](NC(=O)OC(C)(C)C)c4ccccc4)C[C@@](O)([C@@H](OC(=O)c4ccccc4)[C@H]21)C3(C)C,HCC1937,ATP luminescence,72 h,> 2500
C#CCOc1cc(C(=O)Nc2cc(OCCCN)c3ccccc3n2)nc(C(=O)Nc2cc(OCCCN)c3ccccc3n2)c1,HT-1080,ATP luminescence,72 h,2600
Cc1cc(C)cc(COc2cc3c(cc2OCc2cc(C)cc(C)c2)[C@H]2C[C@](O)(Cc4cn(Cc5ccc(S(C)(=O)=O)cc5)nn4)C[C@H](C)N2CC3)c1,GES1,MTT,48 h,2050
O=C(Nc1cc(OCCN2CCCC2)c2ccccc2n1)c1cc(OCCN2CCCC2)cc(C(=O)Nc2cc(OCCN3CCCC3)c3ccccc3n2)n1,HT-1080,ATP luminescence,72 h,2200
CN1/C(=N/c2ccc(Cl)cc2)c2cc(C(N)=O)nc3c(N)c(Cl)c(N)c1c23,HCC4017,,,22900
C=CC(=O)Nc1ccc(CCn2cc(C[C@@]3(O)C[C@@H]4c5cc(OCc6cc(C)cc(C)c6)c(OCc6cc(C)cc(C)c6)cc5CCN4[C@@H](C)C3)nn2)cc1,GES1,MTT,48 h,730
